We go through 37 compounds from ChEMBL document CHEMBL2311413, “N-cinnamoylated chloroquine analogues as dual-stage antimalarial leads” (J Med Chem, 2013).

Molecules are shown by their SMILES. The source made the active and inactive calls. The rule behind the calls is not given here.

For series [1], the system named is Plasmodium falciparum. Nature of the series: Antiplasmodial activity against CQ-resistant Plasmodium falciparum W2 blood stage form after 48 hrs by FACSort cytometry. As to conditions: W2, 48 h. It counts as functional, organism-based.
For series [2], the system named is Plasmodium falciparum. The experiment in a line: Antiplasmodial activity against CQ-resistant Plasmodium falciparum 3D7 blood stage form after 48 hrs by FACSort cytometry. It counts as functional, organism-based. The conditions noted are these: 3D7, 48 h.
Series [3] in a line: Inhibition of beta-hematin formation at 0.1 to 1 mM after 48 hrs relative to control. Type of series: functional. The method, boiled down:
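Compounds in DMSO, 0.1−1 mM, added in triplicate to hemin chloride in DMSO (5.2 mg/mL). Formation started with 0.2 M acetate buffer pH 4.4, then 37 °C for 48 h. After centrifugation, pellet washed four times with DMSO and dissolved in 0.2 M NaOH, diluted 1:6 in 0.1 M NaOH, absorbance at 405 nm. Water and DMSO as negative controls.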

Series [4] has as its system Plasmodium berghei. The experiment in a line: Antiplasmodial activity against Plasmodium berghei liver stage form transfected in human Huh-7 cells assessed as cell viability after 48 hrs by luciferase reporter gene assay. Type of series: functional, organism-based. As to conditions: Huh-7, 48 h.
For series [5], the system named is Mus musculus. Nature of the series: Toxicity in Plasmodium berghei infected Swiss Webster mouse at 100 mg/kg, ip bid administered for 4 days by Giemsa staining method. The conditions noted are these: in vivo, 96 h. It counts as organism-based. Details: dose 100 mg/kg, route intraperitoneal. In a few lines:
(§1)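 Female Swiss Webster mice (n = 5) infected ip with 10^6 P. berghei-infected erythrocytes. Treatment began 2 h later: ip 10, 30 or 100 mg/kg twice daily for 4 days. Chloroquine control at 3, 10 and 30 mg/kg ip twice daily. Daily checks for toxicity and for parasitemia on Giemsa-stained blood smears; survival followed over time.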

For series [6], the system named is Plasmodium berghei. Nature of the series: Antimalarial activity against Plasmodium berghei infected in Swiss Webster mouse assessed as increase in survival time at 30 mg/kg, ip bid administered for 4 days by Giemsa staining method relative to untreated control. It counts as functional. The method, boiled down:
(§2)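 Female Swiss Webster mice (n = 5) infected ip with 10^6 P. berghei-infected erythrocytes. Dosing began 2 h later by ip injection twice daily for 4 days; chloroquine control at 3, 10, 30 mg/kg ip twice daily. Mice checked daily for toxicity and parasitemia (Giemsa-stained blood smears). Survival after treatment start compared with untreated controls.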

For series [7], the system named is Plasmodium berghei. Nature of the series: Antimalarial activity against Plasmodium berghei infected in Swiss Webster mouse assessed as increase in survival time at 10 mg/kg, ip bid administered for 4 days by Giemsa staining method relative to untreated control. It counts as functional. In a few lines:
as §2

The test system of a further series is Huh-7. Nature of the series: Cytotoxicity against human HuH7 cells assessed as cell viability by AlamarBlue assay. Type of series: cell-based. In a few lines:
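Huh-7 human hepatoma cells grown in RPMI 1640 with 10% FCS, nonessential amino acids, glutamine and 10 mM HEPES pH 7, 37 °C, 5% CO2; 1.2 × 10^4 cells/well seeded the day before. Compound added ~1 h before P. berghei sporozoite infection and renewed at 24 h. Viability read by AlamarBlue per manufacturer's protocol at 48 h post-infection.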
(In general: Resazurin is reduced to fluorescent resorufin, in cell work by metabolically active cells.)

Series [8] has as its system Plasmodium berghei. Nature of the series: Antimalarial activity against Plasmodium berghei infected in Swiss Webster mouse assessed as increase in survival time at 100 mg/kg, ip bid administered for 4 days by Giemsa staining method relative to untreated control. Type of series: functional. As to conditions: route intraperitoneal. The method, boiled down:
as §2

Series [9] has as its system Mus musculus. Nature of the series: Toxicity in Plasmodium berghei infected Swiss Webster mouse at 10 to 100 mg/kg, ip bid administered for 4 days by Giemsa staining method. Type of series: organism-based. More on the design: dose 10-100 mg/kg, route intraperitoneal. As to conditions: in vivo, 96 h. The method, boiled down: as §1

Regarding `O=C(/C=C/c1ccc(F)cc1)NCCCNc1ccnc2cc(Cl)ccc12`, the IC50 is 46.7 nM in the series on Plasmodium falciparum [1] and 47.7 nM with Plasmodium falciparum [2].
`O=C(/C=C/c1ccc(Cl)cc1)NCCCNc1ccnc2cc(Cl)ccc12`: the values for the IC50 in the series with Plasmodium falciparum [1] and with Plasmodium falciparum [2] were 41.6 nM and 46.5 nM, respectively. Moreover, the inhibition in series [3] is 50%.
For the compound `Nc1ccc(/C=C/C(=O)NCCCCNc2ccnc3cc(Cl)ccc23)cc1`, the half-maximal inhibitory concentration (IC50) was determined as 58.8 nM with Plasmodium falciparum [1] and 78.1 nM in the series with Plasmodium falciparum [2].
For `O=C(/C=C/c1ccc(F)cc1)NCCCCNc1ccnc2cc(Cl)ccc12`, the IC50 was found to be 1420 nM in the series on Plasmodium berghei [4], 19.7 nM in the series on Plasmodium falciparum [1] and 39.9 nM in the series with Plasmodium falciparum [2]. The same compound registered an inhibition in [3] of 50%.
Take `O=C(/C=C/c1ccc(Br)cc1)NCCCCNc1ccnc2cc(Cl)ccc12`: the values for the IC50 in the series on Plasmodium berghei [4], with Plasmodium falciparum [1] and in the series on Plasmodium falciparum [2] were 2280 nM, 18.2 nM and 28.8 nM, respectively. Moreover, the inhibition in [3] was over 75%.
As for `Cc1ccc(/C=C/C(=O)NCCCCNc2ccnc3cc(Cl)ccc23)cc1`, the figures for the IC50 with Plasmodium berghei [4], in the series with Plasmodium falciparum [1] and with Plasmodium falciparum [2] were 2360 nM, 16.9 nM and 24.2 nM, respectively.
As for `Cc1ccc(/C=C/C(=O)NCCCNc2ccnc3cc(Cl)ccc23)cc1`, the IC50 came to 47.4 nM in the series with Plasmodium falciparum [1] and 55.9 nM in the series on Plasmodium falciparum [2].
Regarding `CC(C)c1ccc(/C=C/C(=O)NCCCCNc2ccnc3cc(Cl)ccc23)cc1`, the IC50 with Plasmodium berghei [4] worked out at 2500 nM; in the series with Plasmodium falciparum [1], 11 nM; in the series on Plasmodium falciparum [2] it was 15.6 nM. The Activity result in the series on Mus musculus [5] is recorded as “Toxic”. In addition, the result in the series on Plasmodium berghei [6] and in the series with Plasmodium berghei [7] was inactive. Also, the inhibition in [3] is 50%.
Turning to `CCN(CC)CCCC(C)Nc1ccnc2cc(Cl)ccc12` (stereo not drawn) [CHLOROQUINE], the IC50 with Plasmodium berghei [4] was 15900 nM. In [3], this compound showed an inhibition of over 75%.
Regarding `COc1ccc(/C=C/C(=O)NCCCC(C)Nc2cc(OC)cc3cccnc23)cc1` (stereo not drawn), the IC50 was 2350 nM in the series with Plasmodium berghei [4] and over 10000 nM with Plasmodium falciparum [1].
As to `O=C(/C=C/c1ccc(Cl)cc1)NCCCCNc1ccnc2cc(Cl)ccc12`, the IC50 was found to be 1440 nM with Plasmodium berghei [4], 11.6 nM in the series on Plasmodium falciparum [1] and 26.2 nM in the series with Plasmodium falciparum [2]. Besides, the Activity result with Mus musculus [5] is “Toxic”. Besides, the Survival in the series with Plasmodium berghei [6] (route intraperitoneal) and with Plasmodium berghei [7] (route intraperitoneal) was 2 days in each case. Besides, in series [3], the inhibition was 50%.
As to `COc1cc(NC(C)CCCN)c2ncccc2c1` (stereo not drawn) [PRIMAQUINE], in the series on Plasmodium berghei [4], the IC50 amounted to 7500 nM.
As to `COc1ccc(/C=C/C(=O)NCCCNc2ccnc3cc(Cl)ccc23)cc1`, the IC50 with Plasmodium berghei [4] stood at 4020 nM; in the series on Plasmodium falciparum [1], 55.1 nM; in the series with Plasmodium falciparum [2], 49.5 nM.
On to `C[C@@H]1CC[C@H]2[C@@H](C)C(=O)O[C@@H]3O[C@@]4(C)CC[C@@H]1[C@]32OO4` [ARTEMISININ], for which the IC50 came out at 9.5 nM in the series on Plasmodium falciparum [1] and 23.5 nM in the series on Plasmodium falciparum [2]. The same compound displayed an inhibition in series [3] of under 50%.
With `COc1ccc(/C=C/C(=O)NCCCCNc2ccnc3cc(Cl)ccc23)cc1OC`, the half-maximal inhibitory concentration (IC50) in the series on Plasmodium berghei [4] was found to be 4050 nM; in the series on Plasmodium falciparum [1] it was 111 nM. Moreover, the Activity entry in the series on Huh-7 is given as “Non-toxic”.
As for `O=C(/C=C/c1ccc([N+](=O)[O-])cc1)NCCCCNc1ccnc2cc(Cl)ccc12`, the IC50 was 23.5 nM in the series with Plasmodium falciparum [1] and 48.9 nM in the series on Plasmodium falciparum [2]. Besides, the inhibition in series [3] is over 75%.
For `CC(C)c1ccc(/C=C/C(=O)NCCCNc2ccnc3cc(Cl)ccc23)cc1`, the IC50 turned out to be 38 nM in the series on Plasmodium falciparum [1] and 50.3 nM in the series with Plasmodium falciparum [2].
On to `O=C(/C=C/c1cccc([N+](=O)[O-])c1)NCCCNc1ccnc2cc(Cl)ccc12`, for which the figures for the IC50 in the series with Plasmodium falciparum [1] and in the series with Plasmodium falciparum [2] were 50.3 nM and 52.7 nM, respectively. Also, the inhibition in [3] was 50%.
Taken in the same sequence, the figures for `O=C(/C=C/c1ccccc1[N+](=O)[O-])NCCCNc1ccnc2cc(Cl)ccc12` were 52.1 nM, 64.2 nM and 50%.
For the compound `CC(C)c1ccc(/C=C/C(=O)NCCCCNc2ccnc3ccccc23)cc1`, half-maximal inhibition in the series on Plasmodium falciparum [1] (IC50) required 115 nM.
For the compound `COc1ccc(/C=C/C(=O)NCCCCNc2ccncc2)cc1`, the IC50 in the series on Plasmodium berghei [4] and in the series with Plasmodium falciparum [1] was over 10000 nM each time.
Regarding `O=C(/C=C/c1cccc(F)c1)NCCCNc1ccnc2cc(Cl)ccc12`, the IC50 was 73.3 nM in the series with Plasmodium falciparum [1] and 138 nM in the series on Plasmodium falciparum [2].
`O=C(/C=C/c1ccc(Cl)cc1)NCCCCCNc1ccnc2cc(Cl)ccc12`: the concentration for half-maximal inhibition (IC50) came to 1620 nM in the series on Plasmodium berghei [4] and 25.1 nM with Plasmodium falciparum [1].
As for `Nc1ccc(/C=C/C(=O)NCCCNc2ccnc3cc(Cl)ccc23)cc1`, the IC50 was determined as 79.8 nM with Plasmodium falciparum [1] and 135 nM in the series on Plasmodium falciparum [2].
On to `O=C(/C=C/c1ccccc1)NCCCCNc1ccnc2cc(Cl)ccc12`, for which the IC50 with Plasmodium berghei [4] worked out at 1060 nM; in the series with Plasmodium falciparum [1] it was 46.6 nM; in the series on Plasmodium falciparum [2], 62.9 nM.
As to `O=C(/C=C/c1ccccc1)NCCCNc1ccnc2cc(Cl)ccc12`, the IC50 in the series on Plasmodium falciparum [1] is 74.8 nM; in the series on Plasmodium falciparum [2], 141 nM.
With `COc1ccc(/C=C/C(=O)NCCCCCNc2ccnc3cc(Cl)ccc23)cc1`, the IC50 is 2270 nM in the series on Plasmodium berghei [4] and 50.3 nM in the series with Plasmodium falciparum [1].
On to `O=C(/C=C/c1ccc(Br)cc1)NCCCNc1ccnc2cc(Cl)ccc12`, for which the IC50 in the series with Plasmodium falciparum [1] was 38.2 nM; in the series with Plasmodium falciparum [2], 50 nM.
As to `O=C(/C=C/c1ccc([N+](=O)[O-])cc1)NCCCNc1ccnc2cc(Cl)ccc12`, the IC50 was determined as 23.7 nM in the series with Plasmodium falciparum [1] and 52.5 nM with Plasmodium falciparum [2]. Further, the inhibition in series [3] was 50%.
In the series on Plasmodium falciparum [1], `CC(C)c1ccc(/C=C/C(=O)NCCCCCNc2ccnc3cc(Cl)ccc23)cc1` showed an IC50 of 31.5 nM. Further, the inhibition in series [3] was determined as 50%.
Take `O=C(/C=C/c1cccc(F)c1)NCCCCNc1ccnc2cc(Cl)ccc12`: the IC50 with Plasmodium berghei [4] amounted to 1130 nM; in the series with Plasmodium falciparum [1], 34.1 nM; with Plasmodium falciparum [2], 50.9 nM. Besides, the inhibition in series [3] came to 50%.
As to `CN(C)c1ccc(/C=C/C(=O)NCCCCNc2ccnc3cc(Cl)ccc23)cc1`, half-maximal inhibition in the series with Plasmodium falciparum [1] (IC50) was put at 25.8 nM. Besides, the inhibition in [3] was 50%.
Take `COc1ccc(/C=C/C(=O)OCCCCNc2ccnc3cc(Cl)ccc23)cc1`: the IC50 with Plasmodium berghei [4] turned out to be 6470 nM; with Plasmodium falciparum [1] it was 122 nM. Moreover, the inhibition in series [3] worked out at 50%.
As to `CC(C)c1ccc(/C=C/C(=O)NCCCCN2CCOCC2)cc1`, the IC50 with Plasmodium berghei [4] and in the series with Plasmodium falciparum [1] was over 10000 nM each time.
Take `COc1ccc(/C=C/C(=O)NCCCCNc2ccnc3cc(Cl)ccc23)cc1`: the Survival with Plasmodium berghei [8] turned out to be 2 days. The results for the IC50 in the series on Plasmodium berghei [4], with Plasmodium falciparum [1] and in the series with Plasmodium falciparum [2] were 2860 nM, 20 nM and 30.6 nM, respectively. The outcome in the series on Plasmodium berghei [6] and in the series with Plasmodium berghei [7] was inactive. Moreover, the Activity entry in the series with Huh-7 and with Mus musculus [9] was “Non-toxic” throughout. The inhibition in series [3] came out at 50%.
Take `O=C(/C=C/c1cccc([N+](=O)[O-])c1)NCCCCNc1ccnc2cc(Cl)ccc12`: the values for the IC50 in the series on Plasmodium falciparum [1] and in the series on Plasmodium falciparum [2] were 26.2 nM and 42.1 nM, respectively.
As to `O=C(/C=C/c1ccccc1[N+](=O)[O-])NCCCCNc1ccnc2cc(Cl)ccc12`, the IC50 in the series on Plasmodium berghei [4] was 1090 nM; with Plasmodium falciparum [1] it was 38.3 nM; in the series on Plasmodium falciparum [2], 56.9 nM. Besides, the inhibition in series [3] was found to be 50%.

Broadly, the IC50 is the midpoint of a concentration-inhibition curve. A word on the inhibition: it is how much of the control response was suppressed. Higher therefore signals a response far below the control.
